In the RNAGym collection of RNA variant scans (doi:10.1126/science.aae0568):
Fewer inactive variants are shown than the library holds.

B1: tRNA (parent)
chain: GUUCCGUUGGCGUAAUGGUAACGCGUCUCCCUCCUAAGGAGAAGACUGCGGGUUCGAGUCCCGUACGGAACG

Variants of: B1
Assay: yeast fitness relative to wild type (ratio to wild type); higher = fitter; tRNA-Arg(CCU), competitive growth, 37 C, YPD
Outline: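 A pool of Saccharomyces cerevisiae strains, each with a tRNA-Arg(CCU) gene variant at the native genomic locus, was competed in YPD at 37°C for 24 hours across six parallel replicates. The variants had been chemically synthesised at a 3% per-site mutation rate over 69 sites, and gene amplicons before and after competition were read by 100-nucleotide paired-end sequencing. Darwinian fitness relative to wild type rested on changes in genotype frequencies. Genotypes required ≥ 100 starting reads, and estimates < 0.5 were set to 0.5.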

First: GUUCCGUUGGCGUAUUGGUAACGCAUCUCCCUCCUAAGGAGAAGACUGCGGGUUCGAGUCCCGUACGGAACG
Second: GUUCCGUUGGCGUAAAGGUGACGCGUUUACCUCCUAAGGACAAGACUGCGGGUUCGAGUCCCAUACGGAACG
The yeast fitness of the first is higher: 1 for the first, no more than 0.5 for the second.

GUUCCGUUGGCGUAUUGGUAACGCGUCUCCCUCCUAAGGAGAAAACUGCGGGUUCGAAUCCCGUACGCAACG and GUUCCGUUGGCGUAAAGGUAACGCGUCUCCCUCCUAAGGAGUAGACUGCGGGAUCGAGUCCCGUACGGAACG cannot be ordered by yeast fitness: no more than 0.5 for the first, no more than 0.5 for the second.

Going from GUUCCGUUGGCGUAAAGGUAACGCGUCUCCCUCCUAAGGAGCAGACUGCGGGUUCGAGUCCCGUACGGUACG to GUUCCGUUGGCGUAAAGGUAACGCGUCUCCCUCCUAGGAAGAAGACUGAAGGUUCGAGUCCCGUACGCAACG, the yeast fitness rises from 0.505 to 0.531.

Going from GUUCCGUUGGCGUAAAGGUAACGCGUCUCCCUCCUACGGAGAAGACUCCGGGUUCGAGUCCCGUACGGAACG to GUUCCGUUGGCGUAUUGGUAACGCGUCUCUCUCCUAGGGAGAAGACUGCGGGUUCGAGUCCCGUACGGAACG, the yeast fitness falls from 0.546 to no more than 0.5.

Compared with GUUCCGUUGGCGUAUUGGUAACGCGUCACCCUCCUAAGGAGAAGAAUGCGGGUUCGAGUCCCGUACGGAACG, GUUCCGUUGGCGUAUUGGUAACGCGUCGCCCUUCUAAGGAGAAGACUGCGGGUUCGAGUCCCGUACGGAACG is lower in yeast fitness: 0.507 for the first, no more than 0.5 for the second.

Compared with GUUCCGUUGGCGUAAAGGUAACGCGUCUCCCUCCUAAGGAGAAGCCUGCGGGUUCGAGUCCCGUACGGAACG, GUUCCGUUGGCGUAUCGGUAACGCGUCUCCCUCCUAAGGUGAAGACUGCGGGUUCGAGACCCGUACGGACCG is lower in yeast fitness: 0.994 for the first, no more than 0.5 for the second.

GUUCCGUUGGCGUAUUGGUAACGCGUCUCCCUCCUAACAAGACGACUACGGGUUCGAGUCCCGUACGGAACG and GUUCCGUUGGCGUAUUGGUAACGCGUCUCCCUCCUAAGGAGAAGAAUGCGGGUUCGAGUCCCGUACGUACCG cannot be ordered by yeast fitness: no more than 0.5 for the first, no more than 0.5 for the second.

Going from GUUCCGUUGGCGUAAAGGUAUCGCGUCUCACUCCUAAAGAGAAGACUGCGGGUUAGAGUCCCGUCCGGAACG to GUUCCGUUGGCGUAUUGGUAACGCGUCUCCUUCCUAAGGAGAAGACUGCGGGUUCGAGUCCCGUACGGAGCG, the yeast fitness rises from no more than 0.5 to 0.629.

Going from GUUCCGUUGGCGUAUUAGUAACGCGUCUCCCUCCUAAGGAGAAGAUUGCGGGUUCGAGUCCUGUACGGAACG to GUUCCGUUGGCGUAAAGGUAACGCGUCUCCCUCCUAAGGAGUAGACUGCGGGUUCGAGUCCCGUACGGAACG, the yeast fitness rises from 0.865 to 0.907.

First: GUUCCGUUGGCGUAUUGGUAACGCGUCUCCCUUCUAAGGAGAACACUGCGGGUUAGAGUCCCGUACGGAACG
Second: GUUCCGUUGGCGUAUUGGUAACGCGUCUCCCUCCUAAGGAGAAGACUGGGGGUUUGAGUCCCGUUCGGAACG
The yeast fitness of the first is lower: no more than 0.5 for the first, 0.56 for the second.

GUUCCGUUGGCGUAAAGGUAACGCGUCUCCCUCCUAAGGAGAGGCCUGCGGGUUCGAGUCCCGUACGGAACG and GUUCCGUUGGCGUAUUGGUAACGCGUCUCCCUCCUAAGGAGAAGACUGCGGGUUCGAGUGUCGUACGAAACG cannot be ordered by yeast fitness: no more than 0.5 for the first, no more than 0.5 for the second.

First: GUUCCGUUGGCGUAAAGGUCACGCGUCUCCCUCCUAAGGAGAAGACUGCGGGCUCGAGUCCCGUACGGAACG
Second: GUUCCGUUGGCGUAUUGGUAACGCGUCUCCCUCCUAAGGAGAAGACUGCGGGUUCGAGUCCUGUACGGAACG
The yeast fitness of the first is lower: 0.599 for the first, 0.787 for the second.

Compared with GUUCCGUUGGCGUAAAGGUACCGCGUCUCGCUCCUGAGGAGAAGACUGCGCAUUCGAGUCCCGUACGGAACG, GUUCCGUUGGCGUAUUGGUAACGCGUCUCCCUCCUAAGGAGAACACUGCGGGUUCGAGUCCCGUACGGAACG is higher in yeast fitness: no more than 0.5 for the first, 0.727 for the second.

Going from GUUCCGUUGGCGUAUUGGUAACGCAUCUCCCUCCUAAGGAGAAGACUGCGGGUUGGAGUCCCGUACGGAACG to GUUCCGUUGGCGUAUUGGUAACGCGUCUCCCUCCUAACAAGACGACUGCGGGUUCGAGAUCCGUACGGAACG, the yeast fitness falls from 0.555 to no more than 0.5.

First: GUUCCGUUGGCGUAUUCGUAACGCGUCUCCCUCCUAAGGAGAAGUCUGGGGGUUUGAGUCCCGUACGGAUCG
Second: GUUCCGUUGGCGUAUUGGUAACGCGUCUCCCUCCUAAGGAGAAGACCGGGGGUUUGAGUCCCGUUCGGAACG
The yeast fitness of the first is lower: no more than 0.5 for the first, 0.531 for the second.

First: GUUCCGUUGGCGUAUUGCUAACGCGUCUCCCUCGUAAGGAGGAGACUGCGGCUUCGAGUCCCGUACGGAACG
Second: GUUCCGUUGGCGUAUUGAUAACGCGUCUCCCUGCUAAGGAGCAGACUGCGGGUUCGAGUCCCGUACGGAACG
The yeast fitness of the first is higher: 0.575 for the first, no more than 0.5 for the second.

First: GUUCCGUUGGCGUAUUGGUAACGCGUCUCCCUCCUAAGAAGAAGACUGCGGGUUCGAGUCCCGUACGGAACG
Second: GUUCCGUUGGCGUAUUGGUAACGCCUCUCCCUCCUAAGGAGAAGACUGCGGGUUCGAGUCCCGUACGAAACG
The yeast fitness of the first is higher: 0.667 for the first, no more than 0.5 for the second.

First: GUUCCGUUGGCGUAAAGGUAUCGCGUCUCCCUGCUAAGGAGAAGACUGCGGGUUCGAGUCCCGUACGGAACG
Second: GUUCCGUUGGCGUAUUGGUAACGCGUCUCCCUCUUAAGGAGAAGACUGCGGGUUCGUGUUCCGUACGGAACG
The yeast fitness of the first is lower: no more than 0.5 for the first, 0.725 for the second.

Work on GUUCCGUUGGCGUAUUGGUAACGCGUCUUCCUUCUAAGGAGAAGACUGCGGGUUCGAGUCCCGUACGGAACG yielded a yeast fitness of no more than 0.5.
